Screening results deposited in PubChem BioAssay by The Scripps Research Institute Molecular Screening Center.
In the library only some 1.8% were active in any assay of this set; here they are far more common.
NPY-Y2 PAM-ag – NPY-Y2 potentiators or agonists, primary screen, cell-based. cells expressing NPY-Y2, potentiator/agonist read-out. activation, % at 3.6 µM. 220,000 tested, 0.45% active; in the data active means activation above about 27%;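 further: cells stimulated with NPY near EC25 plus isoproterenol at EC100; 0% = vehicle plus submaximal agonist and 100% = vehicle plus saturating agonist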
Target sequence (P49146 whole entry, looked up): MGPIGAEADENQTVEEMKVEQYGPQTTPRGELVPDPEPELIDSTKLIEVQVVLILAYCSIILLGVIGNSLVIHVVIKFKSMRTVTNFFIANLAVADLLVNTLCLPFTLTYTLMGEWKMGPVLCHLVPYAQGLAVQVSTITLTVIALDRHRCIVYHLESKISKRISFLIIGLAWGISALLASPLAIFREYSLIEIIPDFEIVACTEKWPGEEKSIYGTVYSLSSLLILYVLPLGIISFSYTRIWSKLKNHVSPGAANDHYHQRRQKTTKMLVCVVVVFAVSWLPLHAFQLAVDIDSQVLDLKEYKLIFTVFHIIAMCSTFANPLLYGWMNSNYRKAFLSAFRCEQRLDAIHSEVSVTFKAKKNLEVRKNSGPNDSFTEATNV
NPY-Y1 antag – NPY-Y1 receptor antagonists, primary screen, cell-based. HEK293-CNG Y1 cells, membrane potential fluorescence; NPY at EC95, then isoproterenol. 200,000 tested, 1% active. AID 1040, 2008. inhibition, % at 3.6 µM;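 active means inhibition above the campaign mean inhibition of all tested compounds plus 3 SD, cut at about 20% in these data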;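 further: 0% = DMSO wells given NPY plus isoproterenol and 100% = isoproterenol alone without NPY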
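Material: HEK293 cells with Y1 receptor plus CNG channel; times: compound incubation 1 h at room temperature, readout 45 min post-stimulation; signal: fluorescence, membrane potential probe; read-out basis: fluorescence ratio normalized to % inhibition between controls; benchmarks: full-block control isoproterenol-only wells, zero-block control NPY plus isoproterenol wells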
NPY-Y2 antag – NPY-Y2 receptor antagonists, primary screen, cell-based; Neuropeptide Y receptor type 2 (Homo sapiens), P49146; NPY-Y2 expressing cells, antagonist mode; inhibition, % at 2.7 µM; 140,000 tested, 0.99% active; AID 793, 2007;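 further: 0% = vehicle with agonist challenge and 100% = reference antagonist with challenge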
NPY-Y1 PAM-ag – NPY-Y1 receptor potentiators or agonists, primary screen, cell-based; Neuropeptide Y receptor type 1 (Homo sapiens), P25929; NPY-Y1 expressing cells, potentiator/agonist activation; activation, % at 3.6 µM; 220,000 tested, 0.37% active; AID 1304, 2008; in the data active means activation above about 33%, passing the limit was not always enough;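 further: cells stimulated with NPY at EC10 then isoproterenol at EC100; 0% = low agonist plus stimulus and 100% = saturating agonist plus stimulus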
NPY1 antag conf – NPY-Y1 receptor antagonists, retest of hits, confirmation, HEK293-CNG cells, membrane potential fluorescence, triplicate | shares compounds with NPY-Y1 antag | cAMP; NPY challenge against isoproterenol-raised cAMP | inhibition, % at 3.6 µM | 1,200 tested, 21% active; in the data active means inhibition above about 20%;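 further: 0% = vehicle with agonist plus stimulus and 100% = stimulus alone without agonist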
NPY2 antag ctr – NPY-Y2 receptor antagonists, selectivity check, confirmation, counter-screen for NPY-Y1 antagonist project, HEK293-CNG cells, membrane potential fluorescence, triplicate | shares compounds with NPY-Y1 antag | antagonism; cells given NPY, then isoproterenol | inhibition, % at 3.6 µM | 1,200 tested, 28% active | AID 1255, 2008;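 further: 0% = DMSO with agonist challenge and 100% = reference antagonist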
* marks the source's active call; other numbers are inactive results; . = not tested or not shown. Unless noted, no stated cut-off is given here; in the data, active means inhibition above about 17%; inactive means the rest.

SMILES	NPY-Y2 PAM-ag	NPY-Y1 antag	NPY-Y2 antag	NPY-Y1 PAM-ag	NPY1 antag conf	NPY2 antag ctr
CCCCCn1nnc2c(=O)oc3ccccc3c21	-5	7	.	21	.	.
Cc1nc(CS(=O)(=O)c2ccccn2)sc1C(=O)NNC(=O)c1ccc(Cl)cc1	-15	.	.	0	.	.
CCOC(=O)c1c(C)[nH]c(C(=O)OCC(=O)NC(C)(C)C)c1C	19	-5	.	-1	.	.
O=C(Cc1cccs1)N(c1ccc(F)cc1)C1(C(=O)NC2CCCCC2)CCCC1	5	11	10	-21	.	.
Cc1ccc(Cc2cnc(N3C(=N)SC(C)C3=O)s2)cc1 (centres undefined)	-35	26*	.	-26	12	12
CCN(CC)c1ccc(NC(=O)COC(=O)c2cccs2)cc1	0	21*	5	3	-1	2
O=C(COC(=O)CCc1c[nH]c2ccccc12)Nc1cc([N+](=O)[O-])ccc1Cl	-3	27*	8	-24	9	8
CCCCCCCCCn1c2c(c(=N)c3c1CCC3)CCCC2	-40	58*	.	-78	102*	79*
CCc1ccccc1NNC(=O)c1snnc1C	13	.	.	0	.	.
CCCCCCC(=O)Nc1nc(C)c(-c2csc(Nc3ccc(Cl)cc3)n2)s1	-9	25*	5	10	15	4
COc1cccc(CC2(CO)CCCN(Cc3c(C)cc(C)cc3-n3cccn3)C2)c1 (centres undefined)	-39	38*	.	-37	24*	20*
CN(c1ccc(OCc2nnc(-c3ccccc3)o2)cc1)S(=O)(=O)c1ccccc1	-16	28*	15	-55	12	14
CSc1nsc(SCC(=O)N2CCN(c3ccccc3)CC2)n1	-35	29*	14	-45	12	7
CCCCOC(=O)c1ccc(NC(=S)NC(=O)c2c(Cl)cnn2C)cc1	-15	25*	8	-36	9	12
CCSc1nc(C2CC2)cc(-c2cccs2)c1C#N	-17	22*	3	-18	7	8
O=[N+]([O-])c1cccc(-c2noc(COc3ccccc3)n2)c1	-2	25*	.	-18	4	6
Cc1ccc(N2C(=O)C3C4C=CC(CNC(=S)Nc5cccc(Cl)c5)(O4)C3C2=O)cc1 (centres undefined)	-12	-4	-2	-19	.	.
COc1ccccc1NC(=O)CSc1nc(N)c(-c2ccccc2)c(=O)[nH]1	-45	74*	.	-6	55*	68*
CS(=O)(=O)N(CC(=O)NC1CC1)C1CCCCC1	8	12	0	23	.	.
CC1=C(C(=O)OCc2ccccc2)C(c2ccc(Cl)cc2Cl)NC(=O)N1CCCC(=O)O (centres undefined)	9	-1	1	-3	.	.
Cc1c(NS(=O)(=O)c2cccc(C(=O)NCc3ccccc3)c2)c(=O)n(-c2ccccc2)n1C	-9	7	0	0	.	.
O=C(C1=C[C@H](c2ccccc2)C[C@H](OCc2ccc(CO)cc2)O1)N1CCCCCCC1	-12	-1	.	-2	.	.
COc1ccc(-c2c[n+](CC(=O)OC3CC(C)CCC3C(C)C)c3n2CCC3)cc1 (centres undefined)	-7	75*	.	-47	61*	35*
COc1ccc(C(=O)N2CCn3c2nc2ccccc23)cc1	-7	0	.	16	.	.
COc1ccc(NS(=O)(=O)c2cccc(C(=O)NNC(=O)c3cc(C)oc3C)c2)cc1	0	-3	-1	19	.	.
SMILES	NPY-Y2 PAM-ag	NPY-Y1 antag	NPY-Y2 antag	NPY-Y1 PAM-ag	NPY1 antag conf	NPY2 antag ctr
COc1cccc(C2=NOC(C(=O)NCc3cccs3)C2)c1 (centres undefined)	-48	30*	7	-13	3	15
COC(=O)c1c(C)nc2nonc2c1N	7	2	.	10	.	.
Cc1cccc2sc(N(CCCN(C)C)C(=O)c3sc4ccccc4c3Cl)nc12	-17	8	5	-20	.	.
CC(=O)c1cnn(-c2c(Cl)cc(Cl)cc2Cl)c1C	4	.	.	10	.	.
Cc1ccc(NC(=S)N2CCC(N(C)CC3CCCO3)CC2)cc1 (centres undefined)	10	0	.	-11	.	.
C#CCn1c(=NC(=O)c2ccc(S(=O)(=O)N3CCCc4ccccc43)cc2)sc2cc(S(N)(=O)=O)ccc21	-56	24*	5	-63	12	31*
Cc1cc(C)cc(OCC(=O)NCc2nc(-c3ccccc3)no2)c1	-19	29*	15	-50	15	11
CC(Nc1nc(-c2ccccc2)nc2ccccc12)c1ccccc1 (centres undefined)	-3	3	.	-14	.	.
COc1ccccc1N(CC(=O)NC1CCCC1)C(=O)c1oc(C(C)(C)C)cc1C	-14	28*	.	16	22*	8
COc1ccc(C(C)(C)C)cc1S(=O)(=O)N1CCC(C(N)=O)CC1	-4	23*	-1	-4	0	0
O=C(N/N=C/c1ccccc1OC(=O)c1ccc2c(c1)OCO2)c1cccc(F)c1	-11	21*	17	-25	16	9
CCOC(=O)COc1ccc(S(=O)(=O)N2CCc3ccccc3C2)cc1	8	3	1	27	.	.
Cc1noc(C)c1CSc1nc2sc(C)c(C)c2c(=O)n1-c1ccccc1	-38	14	6	-33	.	.
CC1=CC(C)(C)N(C(=O)CNC2CCCCC2)c2cc(C)ccc21	-5	25*	.	-2	21*	7
Cc1ccc(S(=O)(=O)CCSc2cccc(C(=O)Nc3ccccc3C(=O)O)c2)cc1	7	2	7	0	.	.
NC(=O)Cn1c(-c2nonc2N)nc2ccccc21	-15	-3	.	5	.	.
CCOC(=O)c1c(CNCCN(CC)CC)n(C)c2cc(Br)c(OC)cc12	-27	27*	13	-17	11	15
Cc1ccc(Cl)cc1N1CCN(CC(O)COCc2ccco2)CC1 (centres undefined)	-17	21*	10	-47	13	7
CCN1c2ccccc2-c2nc3ccccc3n2C1c1cccs1 (centres undefined)	-9	37*	25*	-10	.	.
Cc1ccc(S(=O)(=O)N2CCC(C(=O)OCc3ccc([N+](=O)[O-])cc3)CC2)cc1	4	1	4	-14	.	.
